In ChEMBL document CHEMBL1124981, “Binding of indolylalkylamines at 5-HT2 serotonin receptors: examination of a hydrophobic binding region” (J Med Chem, 1990):

Key:
[1] = target: Serotonin 2 (5-HT2) receptor (Rattus norvegicus, UniProt P30994+P08909+P14842); assay: Binding affinity against 5-hydroxytryptamine 2 receptor using [3H]ketanserin as radioligand; assay type: protein assay
Outline: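 Rat brain tissue homogenized in 50 mM Tris-HCl, 0.5 mM Na2EDTA, 10 mM MgSO4, pH 7.4, and centrifuged twice at 30000g. Assay buffer adds 10 μM pargyline and 0.1% ascorbate.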

[2] = target: T1, 5-hydroxytryptamine receptor 1A (Rattus norvegicus, UniProt P19327); assay: Binding affinity against 5-hydroxytryptamine 1A receptor using [3H]-8-OH-DPAT as radioligand
T1 sequence (P19327 whole entry): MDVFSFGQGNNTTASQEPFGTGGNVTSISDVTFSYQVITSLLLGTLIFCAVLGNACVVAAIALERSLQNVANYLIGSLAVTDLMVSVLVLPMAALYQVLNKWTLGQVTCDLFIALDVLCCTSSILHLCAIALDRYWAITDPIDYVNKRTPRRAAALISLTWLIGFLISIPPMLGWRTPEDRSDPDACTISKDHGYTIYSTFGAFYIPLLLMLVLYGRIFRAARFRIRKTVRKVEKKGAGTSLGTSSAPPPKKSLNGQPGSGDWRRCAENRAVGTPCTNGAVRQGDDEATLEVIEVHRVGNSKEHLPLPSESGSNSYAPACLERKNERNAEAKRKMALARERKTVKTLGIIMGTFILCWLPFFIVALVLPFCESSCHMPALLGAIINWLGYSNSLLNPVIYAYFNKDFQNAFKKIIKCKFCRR
Outline: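 Rat hippocampal homogenate (5 mg tissue) with [3H]-8-OH-DPAT; 10 μM 8-OH-DPAT defines nonspecific binding. Buffer: 50 mM Tris-HCl, 0.5 mM Na2EDTA, 10 mM MgSO4, pH 7.4, 10 μM pargyline, 0.1% ascorbate.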

CCCn1cc(CC(C)N)c2cc(OC)ccc21 (centres undefined)
Ki [1]: 635 nM

COc1ccc2[nH]cc(CC(C)N)c2c1 (centres undefined)
Ki [2]: 7 nM
Ki [1]: 345 nM

CC(N)Cc1cn(Cc2ccccc2)c2ccccc12 (centres undefined)
Ki [2]: 30 nM
Ki [1]: 160 nM

CC(N)Cc1cc[nH]c1 (centres undefined)
Ki [2]: > 10000 nM
Ki [1]: > 10000 nM

CCCn1cc(CC(C)N)c2ccccc21 (centres undefined)
Ki [2]: 715 nM
Ki [1]: 1550 nM

CCCCCn1cc(CC(C)N)c2ccccc21 (centres undefined)
Ki [2]: 2400 nM
Ki [1]: 100 nM

CCCCCCCCn1cc(CC(C)N)c2ccccc21 (centres undefined)
Ki [2]: 78 nM
Ki [1]: 280 nM

CCCCCn1ccc(CC(C)N)c1 (centres undefined)
Ki [2]: 7500 nM
Ki [1]: 5200 nM

CC(N)Cc1c[nH]c2ccccc12 (centres undefined)
Ki [2]: 530 nM

CCCn1ccc(CC(C)N)c1 (centres undefined)
Ki [2]: > 10000 nM
Ki [1]: > 10000 nM

CCCCCc1cccc2c(CC(C)N)c[nH]c12 (centres undefined)
Ki [2]: 6850 nM
Ki [1]: 140 nM

COc1ccc2c(c1)c(CC(C)N)cn2Cc1ccccc1 (centres undefined)
Ki [2]: > 10000 nM
Ki [1]: 250 nM

CCCc1cccc2c(CC(C)N)c[nH]c12 (centres undefined)
Ki [2]: 1000 nM
Ki [1]: 1040 nM
